The record followed here is ChEMBL document CHEMBL1152296, “Fragment-based design of small molecule X-linked inhibitor of apoptosis protein inhibitors” (J Med Chem, 2008).

Calls of active or inactive are those of the source. The rule behind the calls is not given here.

The test system of series [1] is MDA-MB-231. The series is described as follows: cells. The settings on record: Homo sapiens, MDA-MB-231, 48 h.
Series [2] can be described thus: Permeability by PAMPA method. Format: ADME. Background: PAMPA measures passive passage across an artificial lipid membrane.
The nature of series [3]: Metabolic stability in liver microsomes assessed as half life after 30 mins by LC/MS/MS analysis in presence of NADPH. Format: ADME, Microsome. (In general: Liver microsomes are vesicles of endoplasmic reticulum, rich in cytochrome P450 enzymes.)
Series [4] concerns MDA-MB-231. Nature of the series: Sensitization of 90 ng/mL TRAIL-induced apoptosis in human MDA-MB-231 cells assessed as combination index at 9 uM after 24 hrs by ATPlite assay. Format: functional.
The test system of series [5] is MEF. The series is described as follows: Inhibition of XIAP knockout MEF proliferation assessed as cell viability after 24 hrs by ATPlite assay relative to control. It is filed as functional, cell-based. As to conditions: Mus musculus. (In general: ATP-based viability assays read luminescence as a measure of living cells.)
The next series relates to Plasma. Nature of the series: Stability in human plasma assessed as compound remaining by LC/MS/MS analysis. It is filed as ADME, cell-free. The procedure, abridged:
(§1)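 Incubation in human plasma at 37 °C for 15, 60 and 120 min. Quantitation by LC/MS/MS in MRM mode, with results expressed as percent remaining of initial concentration.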

For series [6], the system named is MDA-MB-231. The series is described as follows: Sensitization of 120 ng/mL TRAIL-induced apoptosis in human MDA-MB-231 cells assessed as combination index at 12 uM after 24 hrs by ATPlite assay. It is filed as functional.
Series [7] deals with MEF. Nature of the series: Inhibition of wild type MEF proliferation assessed as cell viability at 5 to 45 uM after 24 hrs by ATPlite assay relative to control. Format: cell-based. The settings on record: mouse.
Series [8] has as its system MDA-MB-231. The series is described as follows: Increase in caspase-3 activation in human MDA-MB-231 cells at 5 to 20 uM after 24 hrs by MSD assay. It is filed as functional, cell-based.
Series [9] can be described thus: Metabolic stability in liver microsomes assessed as intrinsic clearance after 30 mins by LC/MS/MS analysis in presence of NADPH. It is filed as ADME, Microsome. The settings on record: 0.5 h.
A short description of series [10]: Apparent solubility after 1 day by nephelometry-based method. Format: physicochemical. In short, it runs like this: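 DMSO stock at 10 mM prepared on day 1. Tested at 8 concentrations in triplicate. Assay run on day 1 and read on day 2.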
The test system of series [11] is MDA-MB-231. Nature of the series: Sensitization of 130 ng/mL TRAIL-induced apoptosis in human MDA-MB-231 cells assessed as combination index at 13 uM after 24 hrs by ATPlite assay. Format: functional.
Series [12] deals with MDA-MB-231. The series is described as follows: Sensitization of 50 ng/mL TRAIL-induced apoptosis in human MDA-MB-231 cells assessed as combination index at 5 uM after 24 hrs by ATPlite assay. Format: functional.
Series [13] is described as follows: Stability in human plasma by LC/MS/MS analysis. It is filed as ADME, cell-free. The settings on record: read-out: Stability. In short, it runs like this:
as §1

Series [14] has as its system MDA-MB-231. Nature of the series: Sensitization of 100 ng/mLTRAIL-induced apoptosis in human MDA-MB-231 cells assessed as combination index at 10 uM after 24 hrs by ATPlite assay. It is filed as functional.
The target of series [15] is E3 ubiquitin-protein ligase XIAP (Homo sapiens, UniProt P98170). Nature of the series: Binding affinity to histidine6-tagged human XIAP Bir3 domain expressed in Escherichia coli BL21(DE3). The procedure, abridged: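 Binding to 15N-labelled Bir3 was measured by 2D [15N,1H]-HSQC NMR titration at 300 K. Samples held 0.1 mM protein in 100 mM potassium phosphate pH 7.0 with 5% DMSO and 7% D2O. At least six ligand concentrations were used. Kd came from a non-linear least-squares fit of fractional shift change (p) against ligand concentration.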
Chain of E3 ubiquitin-protein ligase XIAP (P98170 whole entry, the tested form may be a part): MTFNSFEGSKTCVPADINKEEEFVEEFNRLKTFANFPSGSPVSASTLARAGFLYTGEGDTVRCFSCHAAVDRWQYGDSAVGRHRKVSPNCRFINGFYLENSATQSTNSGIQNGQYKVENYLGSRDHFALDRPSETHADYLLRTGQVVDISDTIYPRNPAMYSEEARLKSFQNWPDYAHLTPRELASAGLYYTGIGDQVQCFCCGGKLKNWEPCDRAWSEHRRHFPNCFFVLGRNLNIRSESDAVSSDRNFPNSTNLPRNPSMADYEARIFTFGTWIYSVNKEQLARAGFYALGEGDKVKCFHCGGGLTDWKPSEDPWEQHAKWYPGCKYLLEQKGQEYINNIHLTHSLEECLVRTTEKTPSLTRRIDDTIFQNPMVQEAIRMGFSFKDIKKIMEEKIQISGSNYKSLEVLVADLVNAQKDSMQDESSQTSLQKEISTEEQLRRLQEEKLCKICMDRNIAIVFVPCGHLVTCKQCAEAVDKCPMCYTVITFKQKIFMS

Compound `CC[C@H](C)[C@H](NC(=O)[C@@H]1CCCN1C(=O)[C@@H](NC(=O)[C@H](C)N)C(C)C)C(=O)O` displayed an IC50 with MDA-MB-231 [1] greater than 50 µM.

The compound `CN[C@@H](C)C(=O)Nc1ccc(Oc2ccc(OC)cc2)c(C(=O)NCc2csc(-c3cccs3)n2)c1` registered a permeability in series [2] of 27%. Moreover, the values for the half-life in [3] and in series [13] were 14.5 min and greater than 120 min, respectively. For the same compound, the Activity in the series with MDA-MB-231 [4] is 0.4; with MDA-MB-231 [6], 0.27; in the series with MEF [7], “Toxic”; in the series with MDA-MB-231 [11], 0.32; with MDA-MB-231 [12], 0.44; in the series with MDA-MB-231 [14], 0.41. Also, the result in the series with MEF [5] and in the series with MDA-MB-231 [8] was Active. Also, in the series with Plasma, the Stability stood at 93.9%. The clearance in [9] was 47.7 µL/min/mg. For the same compound, in series [10], the solubility (kinetic) at 24 h was greater than 100 µg/mL.

`C[C@H](N)C(=O)Nc1ccc(Oc2ccccc2Cl)cc1` registered a Kd in series [15] of 200 µM.

One may read the IC50 as the midpoint of a concentration-inhibition curve. Low values mean greater potency, high ones weaker potency. In general, kinetic solubility refers to solubility judged after dilution from a stock solution rather than from solid. As a reminder, the Kd is a measure of binding affinity in units of concentration. Low values mean tighter binding, high ones weaker binding.
